Source: PubChem
GSIS activator: primary screen for activators of insulin secretion dependent on glucose, INS-1E cells, GLuc reporter luminescence; activation, % at 16.6 µM; INS-1E GLuc reporter insulin secretion, 2-3 h; 0.61% of 370,000 active; AID 743287;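 active = lowest replicate activation of at least 40%, so every replicate reaches that level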;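 note: 0% = median of neutral control wells and 100% = median of IBMX positive control wells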
E-sel inducer: induces E-selectin expression in human endothelial cells. P16581. HUVEC E-selectin immunofluorescence imaging; normalized: neutral wells 0, TNF-alpha wells 100. activation, % at 7.58 µM. 0.37% of 260,000 active;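 active = mean E-selectin-positive cell signal at least 10% of the positive control, reached in at least 60% of replicates, without over 20% cell loss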
Target sequence (P16581 whole entry, looked up): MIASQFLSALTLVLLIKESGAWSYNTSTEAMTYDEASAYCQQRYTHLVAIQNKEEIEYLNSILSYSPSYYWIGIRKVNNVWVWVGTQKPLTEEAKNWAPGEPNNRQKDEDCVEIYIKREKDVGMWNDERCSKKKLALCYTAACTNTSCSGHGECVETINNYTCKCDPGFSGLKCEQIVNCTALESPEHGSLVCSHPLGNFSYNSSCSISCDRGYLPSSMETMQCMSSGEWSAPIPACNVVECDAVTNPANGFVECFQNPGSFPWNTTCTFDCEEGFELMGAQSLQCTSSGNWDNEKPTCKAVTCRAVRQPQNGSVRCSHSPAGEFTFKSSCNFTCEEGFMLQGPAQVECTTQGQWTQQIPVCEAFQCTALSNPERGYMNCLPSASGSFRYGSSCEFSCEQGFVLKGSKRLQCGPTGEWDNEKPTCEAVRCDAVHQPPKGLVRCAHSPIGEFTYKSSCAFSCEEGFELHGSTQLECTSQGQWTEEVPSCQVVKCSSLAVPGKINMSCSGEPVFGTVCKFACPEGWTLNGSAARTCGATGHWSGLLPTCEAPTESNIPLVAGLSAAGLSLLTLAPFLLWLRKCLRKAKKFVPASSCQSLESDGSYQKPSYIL
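Read-out: % PE-positive cells | Test system: HUVEC | Doses: One compound dose added by pin transfer | Buffer or medium: EGM-2 over gelatin coat | Signal: Immunofluorescence imaging | Benchmarks: TNF-alpha, DMSO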
AF4-AF9 inh: MLL-AF4/AF9 protein interaction inhibition | P42568 | AlphaScreen, biotin-AF4 peptide binding to FLAG-AF9 | inhibition, % at 10 µM | 0.47% of 350,000 active | AID 651704;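 active = every replicate reaching a set inhibition limit, whatever the replicate mean, cut at about 25% in these data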;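 note: 0% = plate neutral control median and 100% = total signal loss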
rRNA inh HTS: inhibits bacterial ribosomal RNA function over humanized ribosomes. E. coli WT GFP vs humanized-ribosome RFP mutants, fluorescence, 24 h; active compounds read low; DMSO median 0, no signal -100. GFP signal change (wild-type ribosome), % (no concentration beside the values). 1.6% of 350,000 active. AID 720706;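 active = significant combined selectivity score with lowered wild-type GFP, culture density cut under 30%, mutant RFP and density less affected; inactive = any of these conditions unmet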
RAD54 inh: RAD54 (human) branch migration inhibition; Q92698; RAD54 Holliday junction branch migration, FAM/BHQ fluorescence; 0.14% of 360,000 active; inhibition, % at 10.4 µM; AID 602329;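 active = mean normalized replicate activity at least 40 and at least half of replicates scoring 40 or more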;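 note: 0% = median of neutral control wells and 100% = median of positive control wells; inhibitors cause a drop in the FAM fluorescence signal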
RAD52 inh: inhibitors of human RAD52 DNA annealing | recombinant RAD52 DNA annealing, FRET fluorescence | inhibition, % at 18.7 µM | 0.46% of 360,000 active | AID 651710;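 active = every replicate showing at least 50% inhibition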
An asterisk follows results filed as active; ? = inconclusive; . = not tested or not shown. The list is not random: actives were taken first. Their share in the collection is about 2.6%.

SMILES	GSIS activator	E-sel inducer	AF4-AF9 inh	rRNA inh HTS	RAD54 inh	RAD52 inh
COc1ccc(NC(=O)N2CCCCN3[C@H](CO)[C@H](c4ccc(C#Cc5ccccn5)cc4)[C@H]3C2)cc1	-17.6	-0.3	16.7	-8.2	41.6	66.4*
CCCCCCNc1c([N+](=O)[O-])c(=O)sc2ccccc12	.	0.4	-3.5	-24.4*	.	-3.1
CCCCCCOc1ccc(C(CC(N)=O)C(=O)O)cc1 (centres undefined)	5.1	79.7*	-2.0	6.6	-5.5	-6.2
CO[C@H]1CN(C)C(=O)c2cc(NS(=O)(=O)c3cccc(F)c3)ccc2OC[C@H](C)N(C(=O)Cc2cccnc2)C[C@@H]1C	-6.0	-0.2	0.8	-4.9	1.2	-5.3
CCCNC(=O)C[C@@H]1CC[C@@H]2[C@H](COC[C@@H](O)CN2Cc2ccccc2F)O1	0.6	0.2	-1.6	2.9	-1.0	0.7
Cc1ccc(C(=O)Nc2ccc(O)cc2C(=O)O)cc1C	19.7	.	13.6	-25.1*	-4.9	-11.5
CCOC(=O)/C(C)=N/Nc1nc(-c2ccc(NC(C)=O)cc2)cs1	6.8	0.2	.	-26.9*	-1.0	-12.7
CCOc1ccc(NC(=O)CN2C(=O)COc3ccc(S(=O)(=O)N4CCCCC4)cc32)cc1	-17.0	.	5.0	-37.3	9.4	-18.1
C[C@@H]1CN([C@H](C)CO)C(=O)c2cc(NC(=O)Cn3cnnn3)ccc2O[C@H]1CN(C)S(=O)(=O)c1ccccc1	2.0	38.8*	-1.3	1.3	.	-1.0
CCOc1cccc(C(=O)Nc2ccc(N3CCCC3)cc2)c1	2.1	.	-0.4	-19.1*	4.9	-22.0
c1ccc(C[n+]2c(-c3ccccc3)csc2Nc2ccccc2)cc1	5.3	.	0.7	-15.5	-5.7	-9.4
Cc1nc(C(=O)NNC(=O)c2ccc(Cl)cc2)c(C(F)(F)F)o1	1.0	0.0	-4.9	-29.8*	-3.8	-17.3
O=C(O)CSc1nnc(-c2ccccc2Br)n1-c1cccc(C(F)(F)F)c1	-6.4	?	-1.6	-23.8*	.	2.8
O=C(O)c1cc(/C=C/c2ccc(N3CCOCC3)cc2)nc2ccccc12	-0.1	-0.2	1.9	-25.0*	.	-27.8
CSc1ccc(/C=N/N(C)S(=O)(=O)c2ccc(C)cc2)cc1	121.3*	0.1	1.6	13.6	14.4	-1.0
Clc1cccc(Cc2c(-c3cccc(Cl)c3)nc3ccc(Br)cn23)c1	-34.7	-0.5	2.3	-23.4*	-8.4	-33.4
O=c1cc(CN2CCN(c3ccc(O)cc3)CC2)nc2scc(-c3ccccc3)n12	-1.7	.	2.5	-5.8	2.4	-9.1
CCSc1nnc2ccc(-c3cccs3)nn12	42.5*	0.6	-6.9	-7.0	5.7	-0.8
Cc1c(CCOC(=O)C23CC4CC(CC(C)(C4)C2)C3)sc[n+]1Cc1ccccc1	24.6	.	.	.	4.6	.
CC1(C(=O)NCc2cccc3ccccc23)CCN1Cc1ccc2ccccc2c1 (centres undefined)	-20.1	-0.4	4.2	-6.1	13.1	-2.6
CN(C(=O)[C@H]1O[C@@H](n2cnc(C(N)=O)n2)[C@H](O)[C@@H]1O)c1ccccc1	187.4*	-0.1	.	28.5	.	-5.6
Cc1ccc(OCC(=O)Nn2c(C)nc3ccccc3c2=O)c(C(C)C)c1	1.8	.	-49.2	-22.2*	1.2	-12.4
COc1ccc(NC(=O)C2CCCN2S(=O)(=O)c2ccc3c(c2)CC(C)N3C(C)=O)cc1OC (centres undefined)	101.3*	.	1.9	4.5	3.1	-5.1
CN(C)C(=O)COC(=O)/C=C/c1cn(-c2ccccc2)nc1-c1cccs1	-10.7	20.6	4.2	-31.8*	.	0.1
COc1cc(C(F)(F)F)c(C(=O)N(C)Cc2ccc(Cl)c(Cl)c2)cn1	-25.2	-0.1	-2.3	-22.2*	4.8	-3.2
SMILES	GSIS activator	E-sel inducer	AF4-AF9 inh	rRNA inh HTS	RAD54 inh	RAD52 inh
Cc1noc(C)c1NC(=O)N(C)C[C@H]1Oc2ccc(NS(=O)(=O)c3ccc(F)cc3)cc2C(=O)N([C@H](C)CO)C[C@H]1C	2.3	0.8	-0.5	4.7	2.6	-3.0
CCOc1ccc(CCNC(=O)CCn2ccc3cc(S(=O)(=O)N4CCCC4)ccc32)cc1	-14.6	.	0.4	-20.8*	6.9	-5.7
CCOC(=O)[C@]12CCC=C1N(Cc1ccccc1)C(=O)[C@H](CC(=O)NCCC(C)C)C2	-34.8	-0.1	-0.8	-23.5*	.	-14.9
CC(=O)Nc1ccc(C(=O)NC2CCSc3ccccc32)cc1 (centres undefined)	-0.1	-0.3	0.0	2.8	1.9	-18.1
CC=Cc1ccc2n(c1=O)C[C@H]1[C@H](CO)[C@@H](C(=O)N[C@H](C)c3ccccc3)[C@@H]2N1CC1CC1 (mixture of isomers)	-12.0	-0.1	-0.6	0.0	-3.0	-1.7
C[C@H]1CN([C@@H](C)CO)C(=O)Cc2cc(NC(=O)Nc3cccc4ccccc34)ccc2O[C@@H]1CN(C)Cc1ccc2c(c1)OCO2	-8.3	.	0.8	1.7	10.7	26.8
Cc1ccc(S(=O)(=O)SCCCSS(=O)(=O)c2ccc(C)cc2)cc1	188.9*	-0.1	-3.5	23.4	-5.2	-20.6
O=C(C[C@H]1C=C[C@H](NS(=O)(=O)c2ccccc2)[C@H](CO)O1)NCc1ccc(Cl)c(Cl)c1	4.7	0.0	-2.0	-13.3	0.4	-4.7
Cn1c(=O)n(C)c2cc([N+](=O)[O-])c(N3CCN(C(=O)C(C)(C)C)CC3)cc21	-6.7	2.4	0.9	-22.8*	.	0.3
COc1ccccc1-c1ccc2c(c1)[C@H]1[C@H](CCN1C(=O)CN1CCOCC1)[C@H](CO)N2C	1.1	0.1	1.1	-1.4	-2.2	-19.0
CCOc1ccc(NC(=S)N2CCN(C/C=C/c3ccccc3)CC2)cc1	-45.9	.	11.4	-28.0*	.	-32.9
O=C(Cc1ccccn1)NCC[C@H]1CC[C@H](NC(=O)Nc2ccccc2)[C@H](CO)O1	12.6	0.3	0.1	2.3	-2.4	-25.0
O=c1c2ccccc2sn1-c1ccc(Cl)cc1	7.6	0.0	-7.8	-43.3	-8.2	-17.9
NC(=S)N/N=C/c1ccc(-c2cc(Cl)ccc2Cl)o1	1.8	.	-2.6	-21.4*	4.7	-21.9
Cc1noc(C)c1NC(=O)N(C)C[C@H]1OCCCC[C@@H](C)Oc2ccc(NC(=O)Nc3ccccc3)cc2C(=O)N([C@H](C)CO)C[C@@H]1C	12.4	0.1	.	5.2	-7.1	.
CC(O)CNc1ccc(-c2n[nH]c(=O)c3ccccc23)cc1[N+](=O)[O-] (centres undefined)	31.5	.	1.7	2.1	-7.2	-18.4
C[C@H](CO)N1C[C@H](C)[C@H](CN(C)C(=O)NC2CCCC2)Oc2cc(-c3cccnc3)ccc2S1(=O)=O	6.1	-3.3	-14.2	-5.7	-23.2	11.5
CCCC/C=C/[C@H](c1ccccc1)[C@H](CO)Cc1cccnc1	104.4*	-0.7	.	-45.5	-9.4	1.0
O=C(NCC[C@@H]1CC[C@@H](NS(=O)(=O)c2ccccc2F)[C@@H](CO)O1)c1ccc(F)cc1	7.0	-0.1	-1.1	-1.8	1.4	-5.1
CO[C@@H]1CN(C)C(=O)c2ccc(NC(=O)NC(C)C)cc2OC[C@H](C)N(C(=O)C2CCC2)C[C@H]1C	3.4	-0.1	-0.6	0.5	0.3	-7.2
